This is an account of results in ChEMBL document CHEMBL1777669, “Synthesis of substituted triazolyl curcumin mimics that inhibit RANKL-induced osteoclastogenesis” (Bioorg Med Chem Lett, 2011).

pIC50: −log10 of the molar value. Bounds are passed on as bounds.

One test has as its system RAW264.7. Kind of test: Antiresorptive activity in mouse RAW264.7 cells assessed as inhibition of RANKL-induced osteoclastogenesis after 4 days by TRAP assay. It counts as functional, cell-based.
Settings: not given
Summed up: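 RAW264.7 cells, maintained in DMEM with 10% FBS and penicillin/streptomycin at 37 °C under 5% CO₂, were seeded at 1 × 10³ cells/well in α-MEM. On day 4, cells were fixed in 10% formalin (10 min) and 95% ethanol (1 min), then dried. TRAP activity was measured with 5 mM p-nitrophenylphosphate in 50 mM citrate buffer (pH 4.6, 10 mM tartrate) for 30 min, stopped with 0.1 N NaOH, and read at 410 nm.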
In the case of `COc1cc(/C=C/C(=O)c2cccc(-n3cc(-c4ccccc4C(F)(F)F)nn3)c2)ccc1O`, the inhibition entry was “Dose-dependent effect”.

Regarding `COc1ccc(/C=C/C(=O)c2cccc(N=[N+]=[N-])c2)cc1O`, the inhibition entry is “Dose-dependent effect”.

Consider `COc1ccc(/C=C/C(=O)c2cccc(-n3cc(-c4ccc(C)cc4)nn3)c2)cc1O`, for which the inhibition entry was “Dose-dependent effect”.

Regarding `COc1ccc(/C=C/C(=O)c2cccc(-n3cc(-c4ccccc4)nn3)c2)cc1O`, the inhibition result is “Dose-dependent effect”.

Still in this test, the particulars now being: RAW264.7, 96 h.
Broadly, the pIC50 is the negative decadic logarithm of the IC50, by convention in mol/L. For `COc1cc(/C=C/C(=O)c2cccc(-n3cc(-c4cc(F)cc(F)c4)nn3)c2)ccc1O`, the pIC50 was 4.64.

In the case of `COc1cc(/C=C/C(=O)c2cccc(-n3cc(-c4ccc(Br)cc4)nn3)c2)ccc1O`, the pIC50 was 4.72.

Take `COc1ccc(-c2cn(-c3cccc(C(=O)/C=C/c4ccc(OC)c(O)c4)c3)nn2)cc1`: the pIC50 is 5.20.

On to `COc1cc(/C=C/C(=O)c2cccc(-n3cc(-c4ccccc4C(F)(F)F)nn3)c2)ccc1O`, for which the pIC50 is 5.29.

For the molecule `COc1ccc(/C=C/C(=O)c2cccc(-n3cc(-c4ccccc4C(F)(F)F)nn3)c2)cc1O`, the pIC50 is 5.04.

Turning to `COc1ccc(/C=C/C(=O)c2cccc(N=[N+]=[N-])c2)cc1O`, the pIC50 is 5.71.

Regarding `COc1ccc(/C=C/C(=O)c2cccc(-n3cc(-c4cccc(Cl)c4)nn3)c2)cc1O`, the pIC50 is 5.18.

For `COc1cc(/C=C/C(=O)c2cccc(-n3cc(-c4ccc(F)cc4)nn3)c2)ccc1O`, the pIC50 is 5.19.

As for `COc1cc(/C=C/C(=O)c2cccc(-n3cc(-c4ccc(C)cc4)nn3)c2)ccc1O`, the pIC50 is 4.81.

For `COc1cc(/C=C/C(=O)c2cccc(N=[N+]=[N-])c2)ccc1O`, the pIC50 was 5.15.

`COc1cc(/C=C/C(=O)c2cccc(-n3cc(-c4cccc(Cl)c4)nn3)c2)ccc1O`: the pIC50 is 4.85.

`COc1ccc(/C=C/C(=O)c2cccc(-n3cc(-c4ccc(C)cc4)nn3)c2)cc1O`: the pIC50 is 5.77.

With `COc1ccc(/C=C/C(=O)c2cccc(-n3cc(C(C)(C)O)nn3)c2)cc1O`, the pIC50 was 4.77.

As for `CCCCCc1ccc(-c2cn(-c3cccc(C(=O)/C=C/c4ccc(O)c(OC)c4)c3)nn2)cc1`, the pIC50 was 5.24.

Take `COc1cc(/C=C/C(=O)c2cccc(-n3cc(C(C)(C)O)nn3)c2)ccc1O`: the pIC50 is 4.70.

Regarding `C=C(C)c1cn(-c2cccc(C(=O)/C=C/c3ccc(O)c(OC)c3)c2)nn1`, the negative logarithm of the IC50 (pIC50) is 5.01.

Consider `COc1ccc(/C=C/C(=O)c2cccc(-n3cc(-c4ccc(Br)cc4)nn3)c2)cc1O`, for which the pIC50 is 5.18.

With `CCCCCc1ccc(-c2cn(-c3cccc(C(=O)/C=C/c4ccc(OC)c(O)c4)c3)nn2)cc1`, the pIC50 was < 4.52.

`COc1ccc(/C=C/C(=O)c2cccc(-n3cc(-c4ccccc4)nn3)c2)cc1O`: the pIC50 is 5.82.

For `COc1cc(/C=C/C(=O)c2cccc(-n3cc(-c4ccccc4)nn3)c2)ccc1O`, the pIC50 was 4.77.

On to `COc1ccc(/C=C/C(=O)c2cccc(-n3cc(-c4ccc(F)cc4)nn3)c2)cc1O`, for which the pIC50 was 5.60.

Turning to `COc1ccc(-c2cn(-c3cccc(C(=O)/C=C/c4ccc(O)c(OC)c4)c3)nn2)cc1`, the pIC50 was 5.10.

Consider `C=C(C)c1cn(-c2cccc(C(=O)/C=C/c3ccc(OC)c(O)c3)c2)nn1`, for which the pIC50 is 5.11.

For `COc1ccc(/C=C/C(=O)c2cccc(-n3cc(-c4cc(F)cc(F)c4)nn3)c2)cc1O`, the pIC50 is 5.15.
